Starred links: 1 amine or outer side, 2 acyl side, 3 side chain; linkers in the order of their positions; H or OH if unused. Residues, ends and D or L forms follow the SMILES beside them. *: point of attachment. isoSer(2S) = O=C([C@@H](O)CN[*:1])[*:2]; NHCH2(2-pyridyl) = c1ccc(CN*)nc1; OBn = c1ccc(CO*)cc1
Columns and labels:
[1] = biological target: Myosin light chain kinase, smooth muscle (Gallus gallus) (UniProt P11799); conditions: 1000 uM
[2] = biological target: T1, Myosin light chain kinase, smooth muscle (Gallus gallus, UniProt P11799); test: Inhibition of native form of MLCK myosin light chain kinase from chicken gizzard
How it was run: (§1)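 Native calmodulin-dependent gizzard MLCK, over 95% homogeneous, with 200 nM calmodulin, 1 mM EGTA and about 200 μM excess free Ca2+. Started with ATP and stopped with HCl; phosphocellulose filter counting. Graphical IC50 from duplicates at four concentrations, or % inhibition at a single concentration.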

[3] = biological target: T1, Myosin light chain kinase, smooth muscle; test: Inhibition of calmodulin-independent form of MLCK(myosin light chain kinase) from chicken gizzard
How it was run: (§2)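 Chicken gizzard MLCK made calmodulin-independent by limited trypsin digestion. It was started with ATP and stopped with HCl. Phosphate in substrate was counted on phosphocellulose filters. IC50 was read graphically from duplicates at four concentrations and reported as the mean, or as % inhibition at one concentration.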

[4] = biological target: Myosin light chain kinase, smooth muscle (Gallus gallus) (UniProt P11799); test: Inhibition of calmodulin-independent form of Myosin light chain kinase from chicken gizzard at 100 uM; conditions: 300 uM, in the assay text read “at 300 uM” for “at 100 uM”
How it was run: as §2

[5] = biological target: Myosin light chain kinase, smooth muscle (Gallus gallus) (UniProt P11799); test: Inhibition of native form of myosin light chain kinase from chicken gizzard at 1000 uM
How it was run: as §1

[6] = biological target: Myosin light chain kinase, smooth muscle (Gallus gallus) (UniProt P11799); test: Rate of phosphate incorporation by myosin light chain kinase at 50 uM
[7] = biological target: T1, Myosin light chain kinase, smooth muscle; test: Inhibition of native form of myosin light chain kinase from chicken gizzard
How it was run: as §1

[8] = biological target: Myosin light chain kinase, smooth muscle (Gallus gallus) (UniProt P11799); test: Inhibition of native form of myosin light chain kinase at from chicken gizzard 100 uM
How it was run: as §1

[9] = biological target: Myosin light chain kinase, smooth muscle (Gallus gallus) (UniProt P11799); test: Inhibition of calmodulin-independent form of Myosin light chain kinase from chicken gizzard at 300 uM
How it was run: as §2

[10] = biological target: Myosin light chain kinase, smooth muscle (Gallus gallus) (UniProt P11799); test: Inhibition of native form of myosin light chain kinase from chicken gizzard 1000 uM
How it was run: as §1

Myosin light chain kinase, smooth muscle (Gallus gallus), sequence (P11799 whole entry): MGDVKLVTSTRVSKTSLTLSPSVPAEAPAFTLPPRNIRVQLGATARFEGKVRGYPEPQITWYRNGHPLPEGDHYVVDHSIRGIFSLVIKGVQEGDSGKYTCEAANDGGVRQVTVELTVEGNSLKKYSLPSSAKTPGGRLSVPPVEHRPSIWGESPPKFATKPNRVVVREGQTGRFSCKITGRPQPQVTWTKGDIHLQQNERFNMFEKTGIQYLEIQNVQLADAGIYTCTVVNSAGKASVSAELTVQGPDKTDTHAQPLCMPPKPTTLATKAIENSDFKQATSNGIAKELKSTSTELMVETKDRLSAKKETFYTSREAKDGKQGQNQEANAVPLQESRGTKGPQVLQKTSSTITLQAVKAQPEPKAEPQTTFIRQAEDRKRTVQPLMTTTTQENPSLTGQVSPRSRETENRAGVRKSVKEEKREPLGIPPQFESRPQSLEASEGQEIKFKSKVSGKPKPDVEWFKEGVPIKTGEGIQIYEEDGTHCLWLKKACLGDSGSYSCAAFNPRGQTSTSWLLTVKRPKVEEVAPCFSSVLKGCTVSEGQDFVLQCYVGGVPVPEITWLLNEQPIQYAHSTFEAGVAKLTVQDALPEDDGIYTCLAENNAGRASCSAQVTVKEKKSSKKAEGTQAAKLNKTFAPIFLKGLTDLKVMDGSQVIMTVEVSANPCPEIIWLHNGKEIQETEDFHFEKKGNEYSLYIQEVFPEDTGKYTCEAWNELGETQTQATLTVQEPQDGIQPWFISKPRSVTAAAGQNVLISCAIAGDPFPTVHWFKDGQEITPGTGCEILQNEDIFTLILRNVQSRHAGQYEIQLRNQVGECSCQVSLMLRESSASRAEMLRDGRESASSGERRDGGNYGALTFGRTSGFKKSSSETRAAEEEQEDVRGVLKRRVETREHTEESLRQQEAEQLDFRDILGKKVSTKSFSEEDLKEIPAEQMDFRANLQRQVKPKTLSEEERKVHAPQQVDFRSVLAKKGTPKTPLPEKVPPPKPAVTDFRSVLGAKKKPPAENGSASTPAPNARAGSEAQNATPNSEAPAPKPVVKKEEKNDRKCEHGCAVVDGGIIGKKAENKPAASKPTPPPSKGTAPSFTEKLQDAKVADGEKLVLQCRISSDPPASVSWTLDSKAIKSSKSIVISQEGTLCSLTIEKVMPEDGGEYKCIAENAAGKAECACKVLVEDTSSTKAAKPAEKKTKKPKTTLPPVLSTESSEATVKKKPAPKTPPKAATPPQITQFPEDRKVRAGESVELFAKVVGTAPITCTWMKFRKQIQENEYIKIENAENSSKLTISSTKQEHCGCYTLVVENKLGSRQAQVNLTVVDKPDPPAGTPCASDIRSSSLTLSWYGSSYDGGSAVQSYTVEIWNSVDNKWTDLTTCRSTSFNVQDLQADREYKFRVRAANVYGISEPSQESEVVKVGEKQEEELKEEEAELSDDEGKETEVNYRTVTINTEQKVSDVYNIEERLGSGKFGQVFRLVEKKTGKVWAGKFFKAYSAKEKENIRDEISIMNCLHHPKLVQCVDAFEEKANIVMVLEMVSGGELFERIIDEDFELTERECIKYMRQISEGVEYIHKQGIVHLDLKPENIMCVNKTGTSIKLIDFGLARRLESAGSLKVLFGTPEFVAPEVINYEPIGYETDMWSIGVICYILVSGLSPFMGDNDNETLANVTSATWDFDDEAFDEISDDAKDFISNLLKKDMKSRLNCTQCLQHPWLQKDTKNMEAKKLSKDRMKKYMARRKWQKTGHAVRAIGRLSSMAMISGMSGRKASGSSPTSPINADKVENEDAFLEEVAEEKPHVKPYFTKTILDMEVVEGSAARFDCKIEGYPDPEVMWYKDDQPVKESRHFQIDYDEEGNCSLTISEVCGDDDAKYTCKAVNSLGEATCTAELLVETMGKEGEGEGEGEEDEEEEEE
T1 sequence (P11799 whole entry): as above

For CC(C)[C@H](NC(=O)[C@H](CC(N)=O)NC(=O)[C@@H](N)CO)C(=O)N[C@@H](Cc1ccccc1)C(=O)N[C@@H](C)C(=O)OCc1ccccc1, which Rate [1] is on record?
Its Rate is 0.017 pM/min.

What about the IC50 [2] of the same compound?
The IC50 was 28 µM.

And the IC50 [3]?
The IC50 was 21 µM.

For CC(C)[C@H](NC(=O)[C@@H](/C=C/[C@@H](N)CO)CC(N)=O)C(=O)N[C@@H](Cc1ccccc1)C(=O)N[C@@H](C)C(=O)NCc1ccccc1, which inhibition [4] is on record?
Its inhibition is 0%.

With CC(C)[C@H](NC(=O)[C@H](CC(N)=O)NC[C@@H](N)CO)C(=O)N[C@@H](Cc1ccccc1)C(=O)N[C@@H](C)C(=O)NCc1ccccc1 as the compound, how does the inhibition [4] read?
The inhibition was 0%.

With CC(C)[C@H](NC[C@H](CC(N)=O)NC(=O)[C@@H](N)CO)C(=O)N[C@@H](Cc1ccccc1)C(=O)N[C@@H](C)C(=O)OCc1ccccc1 as the compound, how does the inhibition [4] read?
The inhibition was 33%.

Which inhibition [5] does the source give for C[C@H](NC(=O)[C@@H](N)Cc1ccccc1)C(=O)OCc1ccccc1 here?
The inhibition was 0%.

CC(C)[C@H](NC(=O)[C@H](CC(N)=O)NC(=O)[C@H](CO)NC(=O)[C@@H](NC(=O)[C@H](C)NC(=O)[C@H](CCCN=C(N)N)NC(=O)[C@H](CCC(N)=O)NC(=O)[C@@H]1CCCN1C(=O)[C@H](CCCN=C(N)N)NC(=O)[C@H](CCCCN)NC(=O)[C@@H](N)CCCCN)[C@@H](C)O)C(=O)N[C@@H](Cc1ccccc1)C(=O)N[C@@H](CO)C(N)=O (H-KKRPQRATSNVFS-NH2) was tested. Which Rate [6] did it give?
The Rate was 45 pmol/min.

With CC(C)[C@H](NC(=O)[C@@H](N)CC(N)=O)C(=O)N[C@@H](Cc1ccccc1)C(=O)N[C@@H](C)C(=O)OCc1ccccc1 (H-NVFA-OBn) as the compound, how does the IC50 [7] read?
The IC50 was 800 µM.

With CC(C)[C@H](NC(=O)[C@H](Cc1c[nH]cn1)NC(=O)[C@@H](N)CO)C(=O)N[C@@H](Cc1ccccc1)C(=O)N[C@@H](C)C(=O)OCc1ccccc1 (H-SHVFA-OBn) as the compound, how does the inhibition [8] read?
The inhibition was 0%.

With C[C@H](NC(=O)[C@H](Cc1ccccc1)NC(=O)CNC(=O)[C@H](CC(N)=O)NC(=O)[C@@H](N)CO)C(=O)OCc1ccccc1 (H-SNGFA-OBn) as the compound, how does the inhibition [4] read?
The inhibition was 17%.

With CC(C)[C@H](NC(=O)[C@H](CC(N)=O)NC(=O)[C@@H](N)CO)C(=O)N[C@@H](Cc1ccccc1)C(=O)N[C@@H](C)C(N)=O (H-SNVFA-NH2) as the compound, how does the inhibition [9] read?
The inhibition was 0%.

With CC(C)[C@H](NC(=O)[C@H](CC(N)=O)NC(=O)[C@@H](N)CO)C(=O)N[C@@H](Cc1ccccc1)C(=O)N[C@@H](C)C(=O)O (H-SNVFA-OH) as the compound, how does the inhibition [4] read?
The inhibition was 0%.

COC(=O)[C@H](C)NC(=O)[C@H](Cc1ccccc1)NC(=O)[C@@H](NC(=O)[C@H](CC(N)=O)NC(=O)[C@@H](N)CO)C(C)C (H-SNVFA-OMe) was tested. Which inhibition [9] did it give?
The inhibition was 0%.

How did the inhibition [4] turn out when CC(C)[C@H](NC(=O)[C@H](CC(N)=O)NC(=O)[C@@H](N)CO)C(=O)N[C@@H](Cc1ccccc1)C(=O)N[C@@H](C)C(=O)NCc1ccccn1 (H-SNVFA-{NHCH2(2-pyridyl)}) was run?
The inhibition was 5%.

What about the inhibition [5] of the same compound?
Its inhibition is 0%.

Which inhibition [8] does the source give for CC(C)[C@H](NC(=O)[C@H](CCC(N)=O)NC(=O)[C@@H](N)CO)C(=O)N[C@@H](Cc1ccccc1)C(=O)N[C@@H](C)C(=O)OCc1ccccc1 (H-SQVFA-OBn) here?
The inhibition was 32%.

CC(C)[C@H](NC(=O)[C@H](CO)NC(=O)[C@@H](N)CO)C(=O)N[C@@H](Cc1ccccc1)C(=O)N[C@@H](C)C(=O)OCc1ccccc1 (H-SSVFA-OBn) was tested. Which inhibition [8] did it give?
Its inhibition is 15%.

Which inhibition [10] does the source give for CC(C)[C@H](NC(=O)[C@H](CC(N)=O)NC(=O)[C@@H](N)CO)C(=O)OCc1ccccc1 (H-Ser-Asn-Val-OBn) here?
The inhibition was 0%.

For CC(C)[C@H](N)C(=O)N[C@@H](Cc1ccccc1)C(=O)N[C@@H](C)C(=O)OCc1ccccc1 (H-Val-Phe-Ala-OBn), which IC50 [7] is on record?
Its IC50 is 1000 µM.

How did the inhibition [8] turn out when CC(C)[C@H](NC(=O)[C@H](CC(N)=O)NC(=O)[C@@H](O)CN)C(=O)N[C@@H](Cc1ccccc1)C(=O)N[C@@H](C)C(=O)OCc1ccccc1 ({isoSer(2S)}-NVFA-OBn) was run?
Its inhibition is 14%.

Source: ChEMBL document CHEMBL1124728, “Small peptide inhibitors of smooth muscle myosin light chain kinase” (J Med Chem, 1990)
